Calls of active or inactive are those of the source. The calls are words filed in the database; no cut-off is given here.
Assays:
[1] = molecular target: 5-hydroxytryptamine receptor 2B (Homo sapiens) (UniProt P41595); experiment: Displacement of [3H]lysergic acid diethylamide from human 5HT2B receptor at 10 uM
[2] = molecular target: Substance-P receptor (Homo sapiens) (UniProt P25103); experiment: Displacement of [3H]substance P from human NK1 receptor 2 at 10 uM
[3] = Plasma concentration in C57BL/6 mouse at 1 mg/kg, ip administered as single dose measured after 120 mins by LC/MS analysis based RACE assay; assay type: ADME, organism-based; design: dose 1 mg/kg, route intraperitoneal
In short: (§1)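 Single intraperitoneal dose of 1, 5 or 10 mg/kg given to C57BL/6 mice, 3 mice per dose and time point, with a vehicle-control cohort. Plasma was sampled at 20 and 120 min post-dose and drug level measured by LC/MS. Each time point averaged two injections (<20% difference); values are means ± standard deviation in μM.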

[4] = molecular target: hERG (KCNH2) (Homo sapiens, UniProt Q12809); experiment: Displacement of [3H]astemizole from human ERG channel at 10 uM; conditions: probe [3H]astemizole
[5] = molecular target: Muscarinic acetylcholine receptor M2 (Homo sapiens) (UniProt P08172); experiment: Displacement of [3H]N-Methylscopolamine from human muscarinic M2 receptor at 10 uM
Chain of Muscarinic acetylcholine receptor M2 (Homo sapiens) (P08172 whole entry): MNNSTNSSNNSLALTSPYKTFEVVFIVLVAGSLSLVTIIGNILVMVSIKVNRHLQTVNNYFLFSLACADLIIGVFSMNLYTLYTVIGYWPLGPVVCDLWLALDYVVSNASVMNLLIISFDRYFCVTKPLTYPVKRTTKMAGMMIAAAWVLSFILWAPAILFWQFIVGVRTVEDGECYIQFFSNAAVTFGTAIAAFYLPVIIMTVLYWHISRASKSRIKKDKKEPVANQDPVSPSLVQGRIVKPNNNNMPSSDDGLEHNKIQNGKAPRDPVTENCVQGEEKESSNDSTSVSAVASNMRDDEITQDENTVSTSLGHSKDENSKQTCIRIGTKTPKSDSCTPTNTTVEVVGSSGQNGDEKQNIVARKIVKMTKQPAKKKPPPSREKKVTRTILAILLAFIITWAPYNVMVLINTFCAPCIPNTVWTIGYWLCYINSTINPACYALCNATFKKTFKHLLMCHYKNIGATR

[6] = molecular target: CYP2C9 (Homo sapiens, UniProt P11712); experiment: Inhibition of human CYP2C9 at 10 uM; assay type: ADME
Chain of CYP2C9 (P11712 whole entry): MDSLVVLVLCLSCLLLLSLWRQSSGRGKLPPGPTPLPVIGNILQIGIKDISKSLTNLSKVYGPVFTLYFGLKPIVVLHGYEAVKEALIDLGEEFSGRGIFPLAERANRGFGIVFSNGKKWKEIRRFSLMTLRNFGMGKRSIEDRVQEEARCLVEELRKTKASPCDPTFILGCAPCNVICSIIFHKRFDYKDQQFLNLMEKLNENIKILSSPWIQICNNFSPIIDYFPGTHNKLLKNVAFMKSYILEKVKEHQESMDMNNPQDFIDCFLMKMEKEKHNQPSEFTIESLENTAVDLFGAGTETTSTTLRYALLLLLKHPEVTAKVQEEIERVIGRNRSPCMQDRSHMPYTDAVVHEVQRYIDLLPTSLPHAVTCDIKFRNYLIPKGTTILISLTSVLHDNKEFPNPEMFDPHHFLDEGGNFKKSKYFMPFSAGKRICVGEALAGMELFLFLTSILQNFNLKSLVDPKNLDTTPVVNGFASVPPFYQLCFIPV

[7] = molecular target: Alpha-2A adrenergic receptor (Homo sapiens) (UniProt P08913); experiment: Displacement of [3H]MK-912 from human adrenergic alpha2A receptor at 10 uM
Chain of Alpha-2A adrenergic receptor (Homo sapiens) (P08913 whole entry): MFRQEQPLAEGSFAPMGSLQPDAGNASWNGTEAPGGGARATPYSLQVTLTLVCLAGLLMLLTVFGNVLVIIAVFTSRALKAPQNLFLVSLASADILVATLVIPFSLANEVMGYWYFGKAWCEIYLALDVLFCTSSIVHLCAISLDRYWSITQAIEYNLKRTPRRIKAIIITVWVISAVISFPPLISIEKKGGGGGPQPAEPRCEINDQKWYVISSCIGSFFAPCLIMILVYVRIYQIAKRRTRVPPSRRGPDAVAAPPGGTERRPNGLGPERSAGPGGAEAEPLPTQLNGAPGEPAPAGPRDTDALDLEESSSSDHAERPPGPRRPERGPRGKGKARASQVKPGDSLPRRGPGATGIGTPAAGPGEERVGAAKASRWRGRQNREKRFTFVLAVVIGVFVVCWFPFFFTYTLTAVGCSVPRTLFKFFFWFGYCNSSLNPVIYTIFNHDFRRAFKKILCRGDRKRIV

[8] = molecular target: T1, Glutamate NMDA receptor (Rattus norvegicus) (UniProt P35439+Q00959+Q00960+Q00961+Q62645+Q8VHN2+Q9R1M7); experiment: Displacement of [3H]TCP from rat NMDA receptor phencyclidine binding site binding site at 10 uM; assay type: protein-complex assay
[9] = tested on: Mus musculus; experiment: Toxicity in Venezuelan equine encephalitis virus TC83 infected C3H/HeN mouse assessed as induction of hunched posture at 40 mg/kg/day, ip BID for 4 days; assay type: organism-based; design: route intraperitoneal; conditions: in vivo, 96 h
[10] = molecular target: Sodium-dependent dopamine transporter (Homo sapiens) (UniProt Q01959); experiment: Displacement of [125I]RTI-55 from human DAT at 10 uM
Chain of Sodium-dependent dopamine transporter (Homo sapiens) (Q01959 whole entry): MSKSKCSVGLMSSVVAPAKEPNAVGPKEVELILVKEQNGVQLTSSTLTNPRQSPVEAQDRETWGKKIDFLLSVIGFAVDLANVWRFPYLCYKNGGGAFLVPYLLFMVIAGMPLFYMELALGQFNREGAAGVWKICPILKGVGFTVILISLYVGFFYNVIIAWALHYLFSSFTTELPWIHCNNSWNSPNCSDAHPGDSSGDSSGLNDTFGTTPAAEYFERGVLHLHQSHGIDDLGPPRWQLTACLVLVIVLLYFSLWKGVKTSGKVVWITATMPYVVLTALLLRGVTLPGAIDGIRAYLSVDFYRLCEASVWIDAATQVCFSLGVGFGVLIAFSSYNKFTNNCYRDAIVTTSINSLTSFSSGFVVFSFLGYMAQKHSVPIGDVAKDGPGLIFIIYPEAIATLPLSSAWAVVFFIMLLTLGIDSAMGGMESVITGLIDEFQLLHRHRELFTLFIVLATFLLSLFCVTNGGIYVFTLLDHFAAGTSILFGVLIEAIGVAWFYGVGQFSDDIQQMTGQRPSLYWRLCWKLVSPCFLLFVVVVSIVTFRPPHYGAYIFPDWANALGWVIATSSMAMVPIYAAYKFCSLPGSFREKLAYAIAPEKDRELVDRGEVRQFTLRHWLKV

[11] = molecular target: T1, Glutamate NMDA receptor (Rattus norvegicus); experiment: Displacement of [3H]CGP-39653 from rat NMDA receptor agonist binding site binding site at 10 uM; assay type: protein-complex assay
[12] = Stability in pH 7.4 PBS buffer assessed as parent compound remaining; assay type: physicochemical
In short: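 Aqueous stability measured after 48 h incubation, in PBS pH 7.4 or in 1:1 PBS/acetonitrile; reported as % parent remaining.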

[13] = molecular target: B2 bradykinin receptor (Homo sapiens) (UniProt P30411); experiment: Displacement of [3H]bradykinin from human bradykinin B2 receptor at 10 uM
[14] = Plasma concentration in C57BL/6 mouse at 5 mg/kg, ip administered as single dose measured after 120 mins by LC/MS analysis based RACE assay; assay type: ADME, organism-based; design: dose 5 mg/kg, route intraperitoneal; in short: as §1
[15] = species on record: Rattus norvegicus; experiment: Displacement of [3H]kainic acid from rat kainate receptor at 10 uM
[16] = species on record: Rattus norvegicus; experiment: Displacement of [3H]idazoxan from rat Imidazole receptor 2 at 10 uM
[17] = molecular target: Neuropeptide Y receptor type 2 (Homo sapiens) (UniProt P49146); experiment: Displacement of [125I]Peptide YY from human neuropeptide Y Y2 receptor at 10 uM
Chain of Neuropeptide Y receptor type 2 (Homo sapiens) (P49146 whole entry): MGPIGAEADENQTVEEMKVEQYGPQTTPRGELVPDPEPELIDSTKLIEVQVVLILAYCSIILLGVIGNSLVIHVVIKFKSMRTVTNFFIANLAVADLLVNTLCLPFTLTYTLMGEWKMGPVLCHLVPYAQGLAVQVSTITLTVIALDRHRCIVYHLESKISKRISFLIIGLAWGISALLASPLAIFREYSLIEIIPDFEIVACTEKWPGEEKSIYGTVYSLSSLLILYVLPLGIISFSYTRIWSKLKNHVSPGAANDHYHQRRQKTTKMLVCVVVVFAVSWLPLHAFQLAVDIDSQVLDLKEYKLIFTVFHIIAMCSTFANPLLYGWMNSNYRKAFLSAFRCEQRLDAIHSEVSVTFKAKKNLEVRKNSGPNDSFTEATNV

[18] = molecular target: Muscarinic acetylcholine receptor M1 (Homo sapiens) (UniProt P11229); experiment: Displacement of [3H]N-Methylscopolamine from human muscarinic M1 receptor at 10 uM
Chain of Muscarinic acetylcholine receptor M1 (Homo sapiens) (P11229 whole entry): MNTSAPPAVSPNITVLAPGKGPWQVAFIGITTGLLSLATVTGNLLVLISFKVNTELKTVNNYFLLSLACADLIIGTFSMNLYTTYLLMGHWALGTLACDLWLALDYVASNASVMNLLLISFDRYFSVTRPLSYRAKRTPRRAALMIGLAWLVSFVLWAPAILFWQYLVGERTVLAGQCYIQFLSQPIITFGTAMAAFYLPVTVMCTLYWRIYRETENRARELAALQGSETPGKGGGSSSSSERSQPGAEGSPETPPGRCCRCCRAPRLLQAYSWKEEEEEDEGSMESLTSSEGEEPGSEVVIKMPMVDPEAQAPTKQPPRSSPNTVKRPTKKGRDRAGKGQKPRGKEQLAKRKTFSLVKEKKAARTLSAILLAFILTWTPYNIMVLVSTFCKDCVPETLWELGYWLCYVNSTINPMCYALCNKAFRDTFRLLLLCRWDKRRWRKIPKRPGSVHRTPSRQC

[19] = molecular target: Melatonin-related receptor (Homo sapiens) (UniProt Q13585); experiment: Displacement of [125I]2-Iodomelatonin from human MT1 receptor at 10 uM
Chain of Melatonin-related receptor (Homo sapiens) (Q13585 whole entry): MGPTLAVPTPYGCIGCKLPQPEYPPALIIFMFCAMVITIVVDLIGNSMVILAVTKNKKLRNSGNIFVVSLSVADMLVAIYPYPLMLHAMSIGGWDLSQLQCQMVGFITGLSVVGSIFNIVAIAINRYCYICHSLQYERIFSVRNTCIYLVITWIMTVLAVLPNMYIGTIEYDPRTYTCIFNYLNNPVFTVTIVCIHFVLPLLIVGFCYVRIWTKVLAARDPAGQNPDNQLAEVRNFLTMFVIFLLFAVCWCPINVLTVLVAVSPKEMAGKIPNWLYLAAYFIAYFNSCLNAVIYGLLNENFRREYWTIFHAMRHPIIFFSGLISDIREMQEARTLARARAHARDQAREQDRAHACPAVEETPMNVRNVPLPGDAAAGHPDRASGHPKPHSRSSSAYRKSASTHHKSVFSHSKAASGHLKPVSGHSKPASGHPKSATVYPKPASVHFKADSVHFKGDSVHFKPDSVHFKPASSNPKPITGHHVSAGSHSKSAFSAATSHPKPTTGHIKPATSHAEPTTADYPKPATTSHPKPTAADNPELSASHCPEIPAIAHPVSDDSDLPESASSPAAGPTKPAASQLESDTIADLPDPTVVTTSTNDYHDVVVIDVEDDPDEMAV

[20] = tested on: Mus musculus; experiment: Toxicity in Venezuelan equine encephalitis virus TC83 infected C3H/HeN mouse assessed as induction of lethargy at 40 mg/kg/day, ip BID for 4 days; assay type: organism-based; design: route intraperitoneal; conditions: in vivo, 96 h
[21] = species on record: Rattus norvegicus; experiment: Displacement of [3H]GABA from rat GABA transporter at 10 uM
[22] = tested on: Venezuelan equine encephalitis virus; experiment: Antiviral activity against Venezuelan equine encephalitis virus TrD infected in Vero 76 cells assessed as reduction in viral titer at 1 uM by crystal violet staining based microplaque assay relative to untreated control; assay type: functional
[23] = tested on: Plasma; experiment: Protein binding in mouse plasma at 1 uM; assay type: ADME, cell-free
[24] = molecular target: GABA-A receptor; anion channel (Homo sapiens) (UniProt P14867+P47870+P18507+P28472+P48169+Q99928+Q9UN88+P34903+O00591+O14764+Q8N1C3+P18505+P78334+P47869+P31644+Q16445); experiment: Displacement of ABC from rat GABAA receptor central flunitrazepam site at 10 uM; assay type: protein-complex assay; conditions: target entry is the homologue from another species
[25] = Plasma concentration in C57BL/6 mouse at 10 mg/kg, ip administered as single dose measured after 20 mins by LC/MS analysis based RACE assay; assay type: ADME, organism-based; design: dose 10 mg/kg, route intraperitoneal; in short: as §1
[26] = molecular target: Adenosine receptor A2a (Homo sapiens) (UniProt P29274); experiment: Displacement of [3H]CGS-21680 from human adenosine A2A receptor at 10 uM
Chain of Adenosine receptor A2a (Homo sapiens) (P29274 whole entry): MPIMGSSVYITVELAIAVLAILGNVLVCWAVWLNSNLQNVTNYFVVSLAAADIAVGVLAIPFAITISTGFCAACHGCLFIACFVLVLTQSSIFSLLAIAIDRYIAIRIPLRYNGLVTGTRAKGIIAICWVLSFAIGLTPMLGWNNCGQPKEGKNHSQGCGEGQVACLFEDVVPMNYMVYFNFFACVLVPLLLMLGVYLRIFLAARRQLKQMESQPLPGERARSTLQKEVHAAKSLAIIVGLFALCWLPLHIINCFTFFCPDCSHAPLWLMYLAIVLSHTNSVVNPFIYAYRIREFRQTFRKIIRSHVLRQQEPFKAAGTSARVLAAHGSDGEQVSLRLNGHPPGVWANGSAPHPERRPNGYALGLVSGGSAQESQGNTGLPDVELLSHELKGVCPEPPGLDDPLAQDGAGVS

[27] = molecular target: CYP3A4 (Homo sapiens, UniProt P08684); experiment: Inhibition of human CYP3A4 at 10 uM; assay type: ADME
Chain of CYP3A4 (P08684 whole entry): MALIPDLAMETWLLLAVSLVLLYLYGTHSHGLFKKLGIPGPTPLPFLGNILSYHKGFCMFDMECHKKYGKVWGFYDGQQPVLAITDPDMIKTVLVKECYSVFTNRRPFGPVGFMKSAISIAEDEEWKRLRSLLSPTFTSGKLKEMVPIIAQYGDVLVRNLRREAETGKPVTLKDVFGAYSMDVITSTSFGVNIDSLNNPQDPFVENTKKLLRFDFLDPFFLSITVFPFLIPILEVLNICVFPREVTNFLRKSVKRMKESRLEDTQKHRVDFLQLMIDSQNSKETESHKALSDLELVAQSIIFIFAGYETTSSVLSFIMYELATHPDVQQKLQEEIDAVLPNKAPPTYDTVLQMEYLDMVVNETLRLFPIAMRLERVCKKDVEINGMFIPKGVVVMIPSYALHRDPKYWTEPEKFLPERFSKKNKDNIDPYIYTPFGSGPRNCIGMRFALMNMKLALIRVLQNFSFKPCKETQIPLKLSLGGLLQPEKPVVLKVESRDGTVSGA
In short: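 Human CYP inhibition run with reference inhibitors as controls: α-naphthoflavone for CYP1A2 and ketoconazole for CYP3A4.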

[28] = Plasma concentration in C57BL/6 mouse at 10 mg/kg, ip administered as single dose measured after 120 mins by LC/MS analysis based RACE assay; assay type: ADME, organism-based; design: dose 10 mg/kg, route intraperitoneal; in short: as §1
[29] = tested on: Venezuelan equine encephalitis virus; experiment: Antiviral activity against Venezuelan equine encephalitis virus TrD infected in Vero 76 cells assessed as reduction in viral titer at 0.5 uM by crystal violet staining based microplaque assay relative to untreated control; assay type: functional, organism-based
[30] = Drug concentration in C57BL/6 mouse brain at 5 mg/kg, ip administered as single dose measured after 120 mins by LC/MS analysis based RACE assay; assay type: ADME, organism-based; design: dose 5 mg/kg, route intraperitoneal; conditions: read-out: Drug uptake
In short: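 Brain tissue taken at the terminal 120 min point after one intraperitoneal dose (1, 5 or 10 mg/kg) in C57BL/6 mice, 3 per group, with a vehicle cohort. Drug level measured by LC/MS, averaging two injections per sample; reported as mean ± standard deviation, μM.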

[31] = species on record: Rattus norvegicus; experiment: Displacement of [35S]ATP-alphaS from rat P2Y channel at 10 uM
[32] = molecular target: L-type calcium channel, dihydropyridine site (Rattus norvegicus, UniProt P22002+P27732+Q02485); experiment: Displacement of [3H]nitrendipine from rat calcium channel L-Type dihydropyridine site at 10 uM; assay type: protein assay; conditions: probe [3H]nitrendipine
[33] = species on record: Rattus norvegicus; experiment: Displacement of [125I]triiodothyronine from rat thyroid hormone receptor 10 uM
[34] = Cytotoxicity against african green monkey Vero 76 cells after 3 days by Celltiter-Glo reagent based assay; assay type: cell-based; conditions: chlorocebus sabaeus, vero 76, 72 h
In short: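 Vero 76 cells were seeded overnight at 12 000/well and given an 8-point 2-fold compound series (20 mM DMSO stock) in EMEM/10% FBS with no virus. Viability was read by CellTiter-Glo after 3 days relative to untreated cells. Run in duplicate; CC50 from a four-parameter logistic or sigmoidal fit.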

Chain of 5-hydroxytryptamine receptor 2B (Homo sapiens) (P41595 whole entry): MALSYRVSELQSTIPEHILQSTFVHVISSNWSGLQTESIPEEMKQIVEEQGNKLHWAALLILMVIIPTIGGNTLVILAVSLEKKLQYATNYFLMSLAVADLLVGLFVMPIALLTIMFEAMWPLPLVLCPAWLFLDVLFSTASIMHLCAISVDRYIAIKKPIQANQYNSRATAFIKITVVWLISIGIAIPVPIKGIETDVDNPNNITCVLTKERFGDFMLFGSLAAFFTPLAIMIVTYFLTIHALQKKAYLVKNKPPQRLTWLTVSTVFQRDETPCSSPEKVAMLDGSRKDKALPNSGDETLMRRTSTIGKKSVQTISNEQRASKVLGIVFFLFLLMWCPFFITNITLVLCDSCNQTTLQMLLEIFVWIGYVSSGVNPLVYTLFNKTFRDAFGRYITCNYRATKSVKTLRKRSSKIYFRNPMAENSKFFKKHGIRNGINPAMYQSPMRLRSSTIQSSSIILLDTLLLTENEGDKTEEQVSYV

SMILES: CN1CCN(C)/C(=N/c2ccc([N+](=O)[O-])cc2C(=O)Nc2ccccc2)C1
- inhibition [1]: 10%
- inhibition [2]: 8.19%
- concentration at 2 h [3]: 23 nM
- inhibition at 10 µM [4]: 30%
- inhibition [5]: 2.1%
- inhibition at 10 µM [6]: 7%
- inhibition [7]: -0.5%
- inhibition [8]: 9.28%
- Activity [9]: Non-toxic
- inhibition [10]: 10.8%
- inhibition [11]: -2.6%
- Stability [12]: 82.9%
- inhibition [13]: 3.4%
- concentration at 2 h [14]: 290 nM
- inhibition [15]: 22.3%
- inhibition [16]: 14.4%
- inhibition [17]: -6.1%
- inhibition [18]: 0.73%
- inhibition [19]: 18%
- Activity [20]: Non-toxic
- inhibition [21]: 0.42%
- inhibition [22]: Active
- PPB [23]: 85%
- inhibition [24]: 15.2%
- concentration at 20 min [25]: 2680 nM
- inhibition [26]: 17%
- inhibition at 10 µM [27]: 18%
- concentration at 2 h [28]: 490 nM
- inhibition [29]: Active
- concentration at 2 h [30]: 210 nM
- inhibition [31]: 6.41%
- inhibition at 10 µM [32]: 4.51%
- inhibition [33]: 1.61%
- CC50 [34]: > 50 µM

Source: ChEMBL document CHEMBL3352189 (J Med Chem, 2014)
